The source made the active and inactive calls. No cut-off for these calls is given here.
How the values were obtained:
SARS-CoV-2 [1] = experiment: Antiviral activity against SARS-CoV-2 infected in Vero E6 cells assessed as virus-induced cytopathic effect at 40 uM measured after 48 hrs by CCK-8 assay; type: functional, organism-based; settings: Severe acute respiratory syndrome coronavirus 2
SARS-CoV-2 [2] = experiment: Antiviral activity against SARS-CoV-2 infected in Vero E6 cells assessed as viral RNA level measured after 48 hrs by RT-PCR analysis; type: functional, organism-based; settings: Severe acute respiratory syndrome coronavirus 2, Vero C1008, 48 h
[3] = Toxicity in mouse assessed as death at 230 mg/kg, po measured after 12 days; type: organism-based; settings: in vivo, 288 h, time 12 day
In short: (§1)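 Male and female mice (25 g; n = 8 per group; vehicle-control and test groups) were fasted overnight. Compounds were given as sulfate salts in physiological saline, intragastrically at 230 mg/kg twice a day; controls received saline. Survival was followed by day post dosing, in a double-dose acute toxicity assay.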

[4] = Toxicity in mouse assessed as death at 230 mg/kg, po measured after 9 days; type: organism-based; settings: in vivo, 216 h, time 9 day; in short: as §1
[5] = Toxicity in mouse assessed as death at 230 mg/kg, po measured after 7 days; type: organism-based; settings: in vivo, 168 h, time 7 day; in short: as §1
SARS-CoV-2 [6] = experiment: Antiviral activity against SARS-CoV-2 infected in Vero E6 cells assessed as virus-induced cytopathic effect at 5 uM measured after 48 hrs by CCK-8 assay; type: functional, organism-based; settings: Severe acute respiratory syndrome coronavirus 2

Row | Compound | Activity (SARS-CoV-2 [1]) | EC50 (SARS-CoV-2 [2]) [µM] | Activity [3] | Activity [4] | Activity [5] | Activity (SARS-CoV-2 [6])
1 | CCN(CCO)CCC[C@H](C)Nc1ccnc2cc(Cl)ccc12.O=S(=O)(O)O | Active | 3.05 | Non-Toxic | – | – | –
2 | CCN(CCO)CCC[C@@H](C)Nc1ccnc2cc(Cl)ccc12.O=S(=O)(O)O | Active | 5.38 | – | Toxic | – | –
3 | CCN(CCO)CCCC(C)Nc1ccnc2cc(Cl)ccc12.O=S(=O)(O)O (racemic) [HYDROXYCHLOROQUINE SULFATE] | Active | 5.09 | – | – | Toxic | –
4 | CCC(CC)COC(=O)[C@H](C)N[P@](=O)(OC[C@H]1O[C@@](C#N)(c2ccc3c(N)ncnn23)[C@H](O)[C@@H]1O)Oc1ccccc1 | – | – | – | – | – | Active
